For experiment [1], the system named is Splenocyte. In words: Immunostimulatory activity in C57BL/6 mouse splenocytes assessed as induction of IL12 secretion at 2 to 10 ug/ml after 24 hrs by sandwich ELISA. Format: functional, cell-based. The method in brief:
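C57BL/6 splenocytes (mice 5–8 weeks) at 5 × 10^6 cells/mL in RPMI complete medium. ODNs dissolved in PBS were added and the cells incubated at 37 °C for 24 h. Supernatant IL-12 or IL-6 was measured by sandwich ELISA. Runs were done two or three times, in duplicate per concentration.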
In general terms: An ELISA detects its analyte on a solid surface through an enzyme-linked reagent.

Experiment [2] concerns Splenocyte. Nature of the experiment: Inhibition of 5'-CTATCTGACGTTCTCTGT-3'-induced IL6 secretion in C57BL/6 mouse splenocytes after 24 hrs by sandwich ELISA. Format: functional, cell-based. In outline:
(§1)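 Splenocytes from 5–8-week C57BL/6 mice, 5 × 10^6 cells/mL in RPMI complete medium, were co-incubated with the TLR9 agonist ODN (1 µg/mL) plus test ODN at 1 or 4 µg/mL, or over a concentration series, at 37 °C for 24 h. Supernatant IL-12 or IL-6 was measured by sandwich ELISA. Runs were done in duplicate, with three independent experiments.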

The test system of experiment [3] is Mus musculus. In words: Immunostimulatory activity in C57BL/6 mouse assessed as inhibition of 5'-CTATCTGACGTTCTCTGT-3'-induced KC production in serum at 2 mg/kg, sc administered 24 hrs prior to 5'-CTATCTGACGTTCTCTGT-3' challenge measured after 2 hrs by Luminex multiplex assay. Format: functional, organism-based. Further details: dose 2 mg/kg. In outline: (§2)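 C57BL/6 mice received 2 mg/kg ODN sc in one flank. After 24 h, the TLR9 agonist ODN was given at 0.5 mg/kg sc in the opposite flank. Blood was drawn 2 h later and serum cytokines/chemokines were quantified by Luminex multiplex assay. Percent inhibition was taken against the agonist alone. Representative of three experiments.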

Experiment [4] deals with Mus musculus. In words: Immunostimulatory activity in C57BL/6 mouse assessed as inhibition of 5'-CTATCTGACGTTCTCTGT-3'-induced MIP-1alpha production in serum at 2 mg/kg, sc administered 24 hrs prior to 5'-CTATCTGACGTTCTCTGT-3' challenge measured after 2 hrs by Luminex multiplex assay. Set-up: dose 2 mg/kg. Format: functional, organism-based. The method in brief: as §2
Experiment [5] concerns Mus musculus. In words: Immunostimulatory activity in C57BL/6 mouse assessed as induction of TNFalpha level in serum at 2 mg/kg, sc after 2 hrs by Luminex multiplex assay. Format: functional, organism-based. Further details: dose 2 mg/kg. The method in brief:
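Female C57BL/6 mice, 5–6 weeks old, n = 3, received a single 2 mg/kg subcutaneous ODN injection in the right flank. Blood was taken by retro-orbital bleeding 2 h later. Naive mice served as baseline. Representative of three experiments.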

In experiment [6] the test system is Mus musculus. Nature of the experiment: Immunostimulatory activity in C57BL/6 mouse assessed as inhibition of 5'-CTATCTGACGTTCTCTGT-3'-induced MCP1 production in serum at 2 mg/kg, sc administered 24 hrs prior to 5'-CTATCTGACGTTCTCTGT-3' challenge measured after 2 hrs by Luminex multiplex assay. It is filed as functional, organism-based. Further details: dose 2 mg/kg. The method in brief: as §2

The subject of experiment [7] is Mus musculus. In words: Immunostimulatory activity in C57BL/6 mouse assessed as inhibition of 5'-CTATCTGACGTTCTCTGT-3'-induced TNFalpha production in serum at 2 mg/kg, sc administered 24 hrs prior to 5'-CTATCTGACGTTCTCTGT-3' challenge measured after 2 hrs by Luminex multiplex assay. It is filed as functional, organism-based. Further details: dose 2 mg/kg. The method in brief: as §2

Another experiment concerns J774. Nature of the experiment: Inhibition of 5'-CTATCTGACGTTCTCTGT-3'-activated NF-kappaB activity in mouse J774 cells at 2.5 ug/ml after 1 hr by EMSA. It is filed as cell-based. In outline:
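J774 murine macrophages were grown in DMEM with 10% FBS and antibiotics, plated at 5 × 10^6 cells/well, and co-incubated for 1 h with the agonist ODN (0.5 µg/mL) and test ODN (2.5 µg/mL). Nuclear extracts were prepared and NF-κB binding was analysed by EMSA on native polyacrylamide gels with autoradiography.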
(Mobility shift assays separate free from complexed probe on a gel.)

For experiment [8], the target named is T1, Toll-like receptor 9 (Mus musculus) (UniProt Q9EQU3).
T1 sequence (whole entry): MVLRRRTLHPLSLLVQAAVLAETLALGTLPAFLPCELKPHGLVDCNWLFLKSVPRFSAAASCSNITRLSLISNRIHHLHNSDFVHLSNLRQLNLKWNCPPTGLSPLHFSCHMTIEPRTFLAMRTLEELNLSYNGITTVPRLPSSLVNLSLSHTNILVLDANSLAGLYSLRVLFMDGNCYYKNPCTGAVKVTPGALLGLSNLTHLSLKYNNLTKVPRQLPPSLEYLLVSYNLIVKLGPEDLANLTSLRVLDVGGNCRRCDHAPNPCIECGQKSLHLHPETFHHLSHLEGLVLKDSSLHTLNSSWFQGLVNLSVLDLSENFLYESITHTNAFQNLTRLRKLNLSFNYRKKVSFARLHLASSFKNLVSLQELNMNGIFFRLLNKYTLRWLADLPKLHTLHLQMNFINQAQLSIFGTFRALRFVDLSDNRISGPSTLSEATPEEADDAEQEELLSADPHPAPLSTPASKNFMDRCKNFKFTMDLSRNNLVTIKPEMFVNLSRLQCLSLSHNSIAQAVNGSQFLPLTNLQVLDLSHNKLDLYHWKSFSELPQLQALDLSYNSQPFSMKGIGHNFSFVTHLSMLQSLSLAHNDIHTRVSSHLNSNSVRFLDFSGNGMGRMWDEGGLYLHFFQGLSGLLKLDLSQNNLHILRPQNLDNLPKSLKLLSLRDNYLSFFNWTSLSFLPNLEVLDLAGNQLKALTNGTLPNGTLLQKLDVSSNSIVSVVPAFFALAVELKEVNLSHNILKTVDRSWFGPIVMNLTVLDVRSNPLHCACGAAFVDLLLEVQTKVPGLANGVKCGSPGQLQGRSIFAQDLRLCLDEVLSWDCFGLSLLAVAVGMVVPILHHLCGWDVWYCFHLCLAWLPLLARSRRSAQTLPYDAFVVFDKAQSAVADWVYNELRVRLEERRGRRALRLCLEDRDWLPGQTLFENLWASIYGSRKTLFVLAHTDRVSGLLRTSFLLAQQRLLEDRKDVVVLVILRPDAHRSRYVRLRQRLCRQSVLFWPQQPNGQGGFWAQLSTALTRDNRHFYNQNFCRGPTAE
Nature of the experiment: Activation of mouse TLR9 expressed in HEK293 cells assessed as NF-kappaB level at 0.1 ug/mL after 18 hrs by reporter gene assay. It is filed as cell-based. The method in brief: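 HEK293 cells stably expressing mouse TLR9 were transiently transfected with a SEAP reporter for 6 h, then stimulated with ODN at 0.1, 0.3 or 1 μg/mL for 18 h. Reporter expression is given as fold change in NF-κB activity over medium. Representative of two independent experiments.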
In general terms: In a reporter assay the amount or activity of a reporter protein is the signal.

The test system of experiment [9] is Splenocyte. In words: Inhibition of 5'-CTATCTGACGTTCTCTGT-3'-induced IL12 secretion in C57BL/6 mouse splenocytes after 24 hrs by sandwich ELISA. It is filed as functional, cell-based. The method in brief:
as §1

The test system of experiment [10] is Mus musculus. In words: Immunostimulatory activity in C57BL/6 mouse assessed as inhibition of LPS-induced IL10 production in serum at 10 mg/kg, sc administered 24 hrs prior to LPS challenge measured after 2 hrs by Luminex multiplex assay.

Each structure is given as a SMILES string. Active and inactive are the calls of the source. No cut-off for these calls is given here.

`COC1[C@H](n2cc(C)c(N)nc2=O)O[C@H](COP(=O)(S)O[C@H]2C[C@H](n3cnc4c(N)ncnc43)O[C@@H]2COP(=O)(S)O[C@H]2C[C@H](n3cnc4c(=O)[nH]c(N)nc43)O[C@@H]2COP(=O)(S)O[C@H]2C[C@H](n3cc(C)c(=O)[nH]c3=O)O[C@@H]2COP(=O)(S)O[C@H]2C[C@H](n3ccc(N)nc3=O)O[C@@H]2COP(=O)(S)O[C@H]2C[C@H](n3cc(C)c(=O)[nH]c3=O)O[C@@H]2COP(=O)(S)O[C@H]2C[C@H](n3cnc4c(N)ncnc43)O[C@@H]2COP(=O)(S)O[C@H]2C[C@H](n3cc(C)c(=O)[nH]c3=O)O[C@@H]2COP(=O)(S)O[C@H]2C[C@H](n3ccc(N)nc3=O)O[C@@H]2CO)[C@H]1OP(=O)(S)OC[C@H]1O[C@@H](n2cnc3c(=O)[nH]c(N)nc32)C[C@@H]1OP(=O)(S)OC[C@H]1O[C@@H](n2cc(C)c(=O)[nH]c2=O)C[C@@H]1OP(=O)(S)OC[C@H]1O[C@@H](n2cc(C)c(=O)[nH]c2=O)C[C@@H]1OP(=O)(S)OC[C@H]1O[C@@H](n2ccc(N)nc2=O)C[C@@H]1OP(=O)(S)OC[C@H]1O[C@@H](n2cc(C)c(=O)[nH]c2=O)C[C@@H]1OP(=O)(S)OC[C@H]1O[C@@H](n2ccc(N)nc2=O)C[C@@H]1OP(=O)(S)OC[C@H]1O[C@@H](n2cc(C)c(=O)[nH]c2=O)C[C@@H]1OP(=O)(S)OC[C@H]1O[C@@H](n2cnc3c(=O)[nH]c(N)nc32)C[C@@H]1OP(=O)(S)OC[C@H]1O[C@@H](n2cc(C)c(=O)[nH]c2=O)C[C@@H]1O` (stereo partly specified): the result with Splenocyte [1], in the experiment on Mus musculus [3], with Mus musculus [4], in the experiment with Mus musculus [6], in the experiment on Mus musculus [7] and in the experiment with J774 was Active. Moreover, the Activity entry in the experiment with Splenocyte [2] and with Splenocyte [9] was “Dose-dependent effect” in each case. Further, the outcome (in the experiment on Mus musculus [5]; in experiment [8]) was inactive.
`COC1[C@H](n2cnc3c(=O)[nH]c(N)nc32)O[C@H](COP(=O)(S)O[C@H]2C[C@H](n3cc(C)c(N)nc3=O)O[C@@H]2COP(=O)(S)O[C@H]2C[C@H](n3cnc4c(N)ncnc43)O[C@@H]2COP(=O)(S)O[C@H]2C[C@H](n3cnc4c(=O)[nH]c(N)nc43)O[C@@H]2COP(=O)(S)O[C@H]2C[C@H](n3cc(C)c(=O)[nH]c3=O)O[C@@H]2COP(=O)(S)O[C@H]2C[C@H](n3ccc(N)nc3=O)O[C@@H]2COP(=O)(S)O[C@H]2C[C@H](n3cc(C)c(=O)[nH]c3=O)O[C@@H]2COP(=O)(S)O[C@H]2C[C@H](n3cnc4c(N)ncnc43)O[C@@H]2COP(=O)(S)O[C@H]2C[C@H](n3cc(C)c(=O)[nH]c3=O)O[C@@H]2COP(=O)(S)O[C@H]2C[C@H](n3ccc(N)nc3=O)O[C@@H]2CO)[C@H]1OP(=O)(S)OC[C@H]1O[C@@H](n2cc(C)c(=O)[nH]c2=O)C[C@@H]1OP(=O)(S)OC[C@H]1O[C@@H](n2cc(C)c(=O)[nH]c2=O)C[C@@H]1OP(=O)(S)OC[C@H]1O[C@@H](n2ccc(N)nc2=O)C[C@@H]1OP(=O)(S)OC[C@H]1O[C@@H](n2cc(C)c(=O)[nH]c2=O)C[C@@H]1OP(=O)(S)OC[C@H]1O[C@@H](n2ccc(N)nc2=O)C[C@@H]1OP(=O)(S)OC[C@H]1O[C@@H](n2cc(C)c(=O)[nH]c2=O)C[C@@H]1OP(=O)(S)OC[C@H]1O[C@@H](n2cnc3c(=O)[nH]c(N)nc32)C[C@@H]1OP(=O)(S)OC[C@H]1O[C@@H](n2cc(C)c(=O)[nH]c2=O)C[C@@H]1O` (stereo partly specified): the outcome in the experiment on Splenocyte [1], in the experiment on Mus musculus [3], with Mus musculus [4], in the experiment on Mus musculus [6], in the experiment on Mus musculus [7] and in the experiment with J774 was Active. Further, the Activity entry in the experiment with Splenocyte [2] and in the experiment with Splenocyte [9] was “Dose-dependent effect” in each case. Moreover, the outcome (in the experiment with Mus musculus [5]; in [8]; in the experiment on Mus musculus [10]) was inactive.
